# Reference: ChEMBL document CHEMBL2057145, “Development of novel antibacterial agents against methicillin-resistant Staphylococcus aureus” (Bioorg Med Chem, 2012)
# Tests used:
# [1] = test system: Staphylococcus intermedius; test: Antibacterial activity against Staphylococcus intermedius ATCC 29663 after 24 hrs by broth microdilution method; format: functional; conditions: ATCC 29663, 24 h
# [2] = test system: Staphylococcus lugdunensis; test: Antibacterial activity against Staphylococcus lugdunensis isolate NTUH after 24 hrs by broth microdilution method; format: functional
# Staphylococcus aureus [3] = test: Antibacterial activity against Staphylococcus aureus ATCC 29213 after 24 hrs by broth microdilution method; format: functional; conditions: ATCC 29213, 24 h
# HT-29 = test: Antiproliferative activity against human HT-29 cells after 24 hrs by MTT assay; format: cell-based; conditions: HT-29, 24 h
# How it was run: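 HT-29 human colon adenocarcinoma cells seeded at 1 × 10⁴ cells/well in RPMI 1640 with 10% FBS and 10 µg/mL gentamicin, left overnight at 37 °C, 5% CO₂. Medium then replaced with medium holding test agents (final DMSO 0.1%; DMSO-only controls), at least 6 wells per condition, for 24 h. Viability read by MTT (0.5 mg/mL, 2 h, 37 °C), DMSO solubilization, absorbance 570 nm.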
# [4] = Selectivity ratio of IC50 for human HT-29 cells to MIC for Staphylococcus aureus ATCC 29213; format: functional
# How it was run: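 Ratio of HT-29 IC50 (MTT assay, 24 h exposure) to MIC against S. aureus ATCC 29213 (CLSI broth microdilution, 24 h, 37 °C).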
# Staphylococcus aureus [5] = test: Antibacterial activity against methicillin-resistant Staphylococcus aureus ATCC 33592 after 24 hrs by broth microdilution method; format: functional; conditions: ATCC 33592, 24 h
# How it was run: (§1)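 CLSI broth microdilution. Bacteria grown overnight on LB agar, suspended in PBS, then exposed to test agents at 0.25 to 64 µg/mL in triplicate. Incubation 37 °C for 24 h. MIC is the lowest concentration with no visible bacterial growth. DMSO stocks diluted in culture medium to a final DMSO of 0.1%.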
# Staphylococcus aureus [6] = test: Bactericidal activity against Staphylococcus aureus ATCC 29213 assessed as decrease in bacterial count at 8 times compound MIC after 24 hrs by time-kill assay; format: functional; parameters: scale not given: the % may be the effect or the level left
# How it was run: (§2)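 S. aureus ATCC 29213 at 5 × 10⁵ CFU/mL in CAMHB exposed to test agents at 2-, 4- and 8-fold MIC, in triplicate. DMSO-matched medium served as control. At successive times, aliquots serially diluted in PBS and plated on LB agar (37 °C, 16 h). Counts given as CFU/mL, mean ± SD (n = 3); 99.9% killing used as reference.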
# [7] = test system: Staphylococcus epidermidis; test: Antibacterial activity against Staphylococcus epidermidis ATCC 35984 after 24 hrs by broth microdilution method; format: functional; conditions: RP62A
# Staphylococcus aureus [8] = test: Bactericidal activity against Staphylococcus aureus ATCC 29213 assessed as decrease in bacterial count at 2 to 8 times compound MIC by time-kill assay; format: functional, organism-based; conditions: TDE = time-dependent effect; how it was run: as §2
# Mus musculus [9] = test: Toxicity in C57BL/6 mouse infected with methicillin-resistant Staphylococcus aureus ATCC 33592 assessed as lethargy at 30 mg/kg, ip administered 1 hr post infection; format: organism-based; parameters: dose 30 mg/kg, route intraperitoneal; conditions: in vivo
# How it was run: (§3)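 Female C57BL/6 mice, N = 5 per group, were infected ip with a 100% lethal dose of MRSA, 7 × 10⁷ CFU in 0.3 ml PBS. At 1 h they received one ip dose of 30 mg/kg in vehicle (40% PEG-400, 10% […], 10% DMSO in normal saline). Body weight and morbidity were recorded daily for 7 days. Mice were sacrificed on significant morbidity, including 20% weight loss.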
# Mus musculus [10] = test: Toxicity in C57BL/6 mouse infected with methicillin-resistant Staphylococcus aureus ATCC 33592 assessed as decrease in body temperature at 30 mg/kg, ip administered 1 hr post infection; format: organism-based; parameters: dose 30 mg/kg, route intraperitoneal; conditions: in vivo; how it was run: as §3
# Staphylococcus aureus [11] = test: Antibacterial activity against methicillin-resistant Staphylococcus aureus ATCC 33592 infected in C57BL/6 mouse assessed as mouse survival time at 30 mg/kg, ip administered 1 hr post infection; format: functional; conditions: route intraperitoneal; how it was run: as §3
# Mus musculus [12] = test: Toxicity in C57BL/6 mouse infected with methicillin-resistant Staphylococcus aureus ATCC 33592 assessed as weight loss at 30 mg/kg, ip administered 1 hr post infection; format: organism-based; parameters: dose 30 mg/kg, route intraperitoneal; conditions: in vivo; how it was run: as §3
# Staphylococcus aureus [13] = test: Antibacterial activity against Staphylococcus aureus ATCC 12598 after 24 hrs by broth microdilution method; format: functional; conditions: ATCC 12598, 24 h
# How it was run: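 CLSI broth microdilution. Incubation 37 °C for 24 h. MIC is the lowest concentration with no visible bacterial growth. DMSO stocks diluted in culture medium to a final DMSO of 0.1%.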
# Staphylococcus aureus [14] = test: Antibacterial activity against methicillin-resistant Staphylococcus aureus ATCC 49476 after 24 hrs by broth microdilution method; conditions: ATCC 49476, 24 h
# [15] = test system: Staphylococcus haemolyticus; test: Antibacterial activity against Staphylococcus haemolyticus ATCC 29970 after 24 hrs by broth microdilution method; format: functional; conditions: ATCC 29970, 24 h
# [16] = test system: Staphylococcus epidermidis; test: Antibacterial activity against Staphylococcus epidermidis ATCC 12228 after 24 hrs by broth microdilution method; format: functional; conditions: ATCC 12228, 24 h
# [17] = test system: Staphylococcus saprophyticus; test: Antibacterial activity against Staphylococcus saprophyticus ATCC 15305 after 24 hrs by broth microdilution method; format: functional; conditions: ATCC 15305, 24 h
# Staphylococcus aureus [18] = test: Antibacterial activity against methicillin-resistant Staphylococcus aureus expressing […] subtype VT after 24 hrs by broth microdilution method; format: functional; how it was run: as §1
# Staphylococcus hominis = test: Antibacterial activity against Staphylococcus hominis ATCC 27844 after 24 hrs by broth microdilution method; format: functional; conditions: ATCC 27844, 24 h
# Staphylococcus aureus [19] = test: Antibacterial activity against Staphylococcus aureus assessed as log decrease in bacterial CFU at 32 ug/ml after 24 hrs; format: functional
# Mus musculus [20] = test: Toxicity in C57BL/6 mouse infected with methicillin-resistant Staphylococcus aureus ATCC 33592 assessed as mortality at 30 mg/kg, ip administered 1 hr post infection; format: organism-based; parameters: dose 30 mg/kg, route intraperitoneal; conditions: in vivo; how it was run: as §3
# Mus musculus [21] = test: Toxicity in C57BL/6 mouse infected with methicillin-resistant Staphylococcus aureus ATCC 33592 assessed as weight loss at 30 mg/kg, ip administered 1 hr post infection measured on day 1 post infection; format: organism-based; parameters: dose 30 mg/kg, route intraperitoneal; conditions: in vivo; how it was run: as §3
# Mus musculus [22] = test: Toxicity in C57BL/6 mouse infected with methicillin-resistant Staphylococcus aureus ATCC 33592 assessed as weight loss at 30 mg/kg, ip administered 1 hr post infection measured on day 3 to 6 post infection; format: organism-based; parameters: dose 30 mg/kg, route intraperitoneal; conditions: in vivo; how it was run: as §3
SMILES,MIC [1] [µg/mL],MIC [2] [µg/mL],MIC (Staphylococcus aureus [3]) [µg/mL],IC50 (HT-29) [µg/mL],Ratio [4],MIC (Staphylococcus aureus [5]) [µg/mL],MIC [7] [µg/mL],other results
NC(=O)c1ccc(-n2nc(C(F)(F)F)cc2-c2c3ccccc3cc3ccccc23)cc1,4,4,2,12,6,4,2,Activity (Staphylococcus aureus [6]): 99.14%; Activity (Staphylococcus aureus [8]): tde
NCCCC[C@H](N)C(=O)Nc1ccc(-n2nc(C(F)(F)F)cc2-c2ccc3c(ccc4ccccc43)c2)cc1,,,,19.5,4.9,,,
NCCCC[C@H](N)C(=O)Nc1ccc(-n2nc(C(F)(F)F)cc2-c2ccc3c(c2)Nc2ccccc2S3)cc1,,,2,5.2,2.6,,,
NS(=O)(=O)Nc1ccc(-n2nc(C(F)(F)F)cc2-c2ccc3c(ccc4ccccc43)c2)cc1,1,2,1,,12,,2,Activity (Mus musculus [9]): Toxic; Activity (Mus musculus [10]): Toxic; Activity (Staphylococcus aureus [6]): 99.91%; Survival (Staphylococcus aureus [11]): <=2 day; Activity (Mus musculus [12]): > 20%; Activity (Staphylococcus aureus [8]): tde
NCC(=O)Nc1ccc(-n2nc(C(F)(F)F)cc2-c2ccc3c(c2)Nc2ccccc2S3)cc1,,,4,,1.6,,4,
NCCC(=O)Nc1ccc(-n2nc(C(F)(F)F)cc2-c2ccc3c(c2)oc2ccccc23)cc1,,,4,,1.8,,4,
NCCC(=O)Nc1ccc(-n2nc(C(F)(F)F)cc2-c2ccc3c(c2)Nc2ccccc2S3)cc1,,,4,7.5,1.9,,4,
NCCC(=O)Nc1ccc(-n2nc(C(F)(F)F)cc2-c2ccc(-c3ccc(C(F)(F)F)cc3)cc2)cc1,,,4,4.2,1.1,,4,
NCCCC[C@@H](N)C(=O)Nc1ccc(-n2nc(C(F)(F)F)cc2-c2ccc3c(ccc4ccccc43)c2)cc1,,,4,,0.8,,4,
CC1(C)S[C@@H]2[C@H](NC(=O)[C@H](N)c3ccccc3)C(=O)N2[C@H]1C(=O)O [AMPICILLIN],0.125,32,8,,,> 64,64,MIC (Staphylococcus aureus [13]): 0.25 µg/mL; MIC (Staphylococcus aureus [14]): 64 µg/mL; MIC [15]: 0.25 µg/mL; MIC [16]: 16 µg/mL; MIC [17]: 0.5 µg/mL; MIC (Staphylococcus aureus [18]): > 64 µg/mL; MIC (Staphylococcus hominis): < 0.0625 µg/mL
NS(=O)(=O)Nc1ccc(-n2nc(C(F)(F)F)cc2-c2ccc3ccccc3c2)cc1,2,4,1,,19,,,
Cc1ccc(-c2ccc(-c3cc(C(F)(F)F)nn3-c3ccc(NS(N)(=O)=O)cc3)cc2)cc1,2,2,1,,9,1,,MIC (Staphylococcus aureus [13]): 1 µg/mL; MIC (Staphylococcus aureus [14]): 1 µg/mL; MIC [16]: 1 µg/mL; MIC (Staphylococcus aureus [18]): 1 µg/mL
Cc1ccc(-c2cc(C(F)(F)F)nn2-c2ccc(S(N)(=O)=O)cc2)cc1 [CELECOXIB],,,32,18,0.6,,16,FC (Staphylococcus aureus [19]): 6
NCCCC[C@@H](N)C(=O)Nc1ccc(-n2nc(C(F)(F)F)cc2-c2ccc3c(c2)Nc2ccccc2S3)cc1,,,4,17.5,4.4,,4,
NS(=O)(=O)Nc1ccc(-n2nc(C(F)(F)F)cc2-c2ccc(-c3ccc(Br)cc3)cc2)cc1,2,2,1,,10,1,,MIC (Staphylococcus aureus [13]): 1 µg/mL; MIC (Staphylococcus aureus [14]): 1 µg/mL; MIC [16]: 1 µg/mL; MIC (Staphylococcus aureus [18]): 1 µg/mL
NS(=O)(=O)Nc1ccc(-n2nc(C(F)(F)F)cc2-c2ccc(-c3ccccc3)cc2)cc1,2,2,1,,16,1,,MIC (Staphylococcus aureus [13]): 1 µg/mL; MIC (Staphylococcus aureus [14]): 1 µg/mL; MIC (Staphylococcus aureus [18]): 1 µg/mL
NS(=O)(=O)Nc1ccc(-n2nc(C(F)(F)F)cc2-c2ccc3cc4ccccc4cc3c2)cc1,4,4,,11,2.8,2,,MIC (Staphylococcus aureus [14]): 2 µg/mL; MIC [15]: 16 µg/mL; MIC [16]: 2 µg/mL; MIC [17]: 8 µg/mL; MIC (Staphylococcus aureus [18]): 2 µg/mL; MIC (Staphylococcus hominis): 2 µg/mL
NS(=O)(=O)Nc1ccc(-n2nc(C(F)(F)F)cc2-c2c3ccccc3cc3ccccc23)cc1,0.5,4,,20,40,,1,Activity (Mus musculus [20]): Toxic; Activity (Mus musculus [21]): Toxic; Activity (Staphylococcus aureus [6]): 99.99%; Survival (Staphylococcus aureus [11]): 7 days; Activity (Mus musculus [22]): Non-toxic; Activity (Staphylococcus aureus [8]): tde
Cc1ccc(-c2cc(C(F)(F)F)nn2-c2ccc(NS(N)(=O)=O)cc2)cc1,8,16,4,28,7,4,4,MIC (Staphylococcus aureus [13]): 4 µg/mL; MIC (Staphylococcus aureus [14]): 4 µg/mL; MIC [16]: 4 µg/mL; MIC (Staphylococcus aureus [18]): 4 µg/mL
NCCCC[C@H](N)C(=O)Nc1ccc(-n2nc(C(F)(F)F)cc2-c2ccc(-c3ccc(C(F)(F)F)cc3)cc2)cc1,,,4,3.3,0.8,,4,
NS(=O)(=O)c1ccc(-n2nc(C(F)(F)F)cc2-c2ccc(-c3ccc(Cl)cc3)cc2)cc1,,,4,12.5,3.1,,8,
NCC(=O)Nc1ccc(-n2nc(C(F)(F)F)cc2-c2ccc3c(c2)oc2ccccc23)cc1,,,4,6.5,1.6,,4,
O=C(N[C@H](CO)[C@H](O)c1ccc([N+](=O)[O-])cc1)C(Cl)Cl [CHLORAMPHENICOL],,2,8,,,64,8,MIC (Staphylococcus aureus [18]): 32 µg/mL
NCC(=O)Nc1ccc(-n2nc(C(F)(F)F)cc2-c2ccc3c(ccc4ccccc43)c2)cc1 [AR-12],,,4,,0.9,,4,
NCCC(=O)Nc1ccc(-n2nc(C(F)(F)F)cc2-c2ccc3c(ccc4ccccc43)c2)cc1,,,4,6,1.5,,4,
